# Experiments:
# Format in all cases: functional
# [1] = tested on: Haemophilus influenzae; assay: MIC value was measured against haemophilus influenzae.
# How it was run: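 Susceptibility determined by standard agar-dilution method against a panel of bacterial strains.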
# [2] = tested on: Staphylococcus aureus; assay: Effective dose against mice infected with Staphylococcus aureus after peroral administration (in vivo); details: in Mus musculus, po
# [3] = tested on: Streptococcus pyogenes; assay: MIC value measured against streptococcus pyogenes C203
# [4] = tested on: Streptococcus pyogenes; assay: Effective dose against mice infected with streptococcus pyogenes after peroral administration (in vivo); details: in Mus musculus, po
# [5] = tested on: Staphylococcus epidermidis; assay: microbe, parasite or virus in culture
# [6] = tested on: Staphylococcus aureus; assay: MIC value measured against staphylococcus aureus X1
# [7] = tested on: Haemophilus influenzae; assay: MIC value was measured against haemophilus influenzae CL
# [8] = tested on: Streptococcus pneumoniae; assay: Effective dose against mice infected with streptococcus pneumoniae after peroral administration (in vivo); details: in Mus musculus, po
# [9] = tested on: Streptococcus pneumoniae; assay: MIC value measured against streptococcus pneumoniae Park1
SMILES,MIC [1],MIC [3],MIC [5],MIC [6],MIC [7],MIC [9],ED50 [2],ED50 [4],ED50 [8]
CC[C@H]1OC(=O)[C@H](C)[C@@H](OC2CC(C)(OC)C(O)C(C)O2)[C@H](C)[C@@H](OC2OC(C)CC(N(C)C)C2O)[C@](C)(O)C[C@@H](C)[C@H](NCCCC#N)[C@H](C)[C@@H](O)[C@]1(C)O (stereo partly drawn),2 µg/mL,1 µg/mL,1 µg/mL,1 µg/mL,2 µg/mL,–,36 mg/kg,21 mg/kg,29 mg/kg
CCCCCN[C@@H]1[C@H](C)[C@@H](O)[C@](C)(O)[C@@H](CC)OC(=O)[C@H](C)[C@@H](OC2CC(C)(OC)C(O)C(C)O2)[C@H](C)[C@@H](OC2OC(C)CC(N(C)C)C2O)[C@](C)(O)C[C@H]1C (stereo partly drawn),1 µg/mL,0.06 µg/mL,0.5 µg/mL,0.5 µg/mL,1 µg/mL,0.015 µg/mL,25 mg/kg,9 mg/kg,14 mg/kg
CCCCCCCCCCCCN[C@@H]1[C@H](C)[C@@H](O)[C@](C)(O)[C@@H](CC)OC(=O)[C@H](C)[C@@H](OC2CC(C)(OC)C(O)C(C)O2)[C@H](C)[C@@H](OC2OC(C)CC(N(C)C)C2O)[C@](C)(O)C[C@H]1C (stereo partly drawn),–,0.5 µg/mL,4 µg/mL,4 µg/mL,–,0.06 µg/mL,> 45 mg/kg,> 50 mg/kg,> 50 mg/kg
CC[C@H]1OC(=O)[C@H](C)[C@@H](OC2CC(C)(OC)C(O)C(C)O2)[C@H](C)[C@@H](OC2OC(C)CC(N(C)C)C2O)[C@](C)(O)C[C@@H](C)[C@H](NCC2CCCCCCC2)[C@H](C)[C@@H](O)[C@]1(C)O (stereo partly drawn),–,0.06 µg/mL,0.5 µg/mL,1 µg/mL,–,–,–,–,–
CCCCCCCCCCN[C@@H]1[C@H](C)[C@@H](O)[C@](C)(O)[C@@H](CC)OC(=O)[C@H](C)[C@@H](OC2CC(C)(OC)C(O)C(C)O2)[C@H](C)[C@@H](OC2OC(C)CC(N(C)C)C2O)[C@](C)(O)C[C@H]1C (stereo partly drawn),2 µg/mL,0.015 µg/mL,1 µg/mL,1 µg/mL,2 µg/mL,0.015 µg/mL,> 50 mg/kg,> 50 mg/kg,> 50 mg/kg
CCN[C@@H]1[C@H](C)[C@@H](O)[C@](C)(O)[C@@H](CC)OC(=O)[C@H](C)[C@@H](OC2CC(C)(OC)C(O)C(C)O2)[C@H](C)[C@@H](OC2OC(C)CC(N(C)C)C2O)[C@](C)(O)C[C@H]1C (stereo partly drawn),1 µg/mL,0.12 µg/mL,1 µg/mL,1 µg/mL,1 µg/mL,0.03 µg/mL,23 mg/kg,13 mg/kg,13 mg/kg
CC[C@H]1OC(=O)[C@H](C)[C@@H](OC2CC(C)(OC)C(O)C(C)O2)[C@H](C)[C@@H](OC2OC(C)CC(N(C)C)C2O)[C@](C)(O)C[C@@H](C)[C@H](NCCCCCO)[C@H](C)[C@@H](O)[C@]1(C)O (stereo partly drawn),2 µg/mL,0.008 µg/mL,0.5 µg/mL,0.5 µg/mL,2 µg/mL,0.008 µg/mL,> 50 mg/kg,43 mg/kg,> 50 mg/kg
CC[C@H]1OC(=O)[C@H](C)[C@@H](OC2CC(C)(OC)C(O)C(C)O2)[C@H](C)[C@@H](OC2OC(C)CC(N(C)C)C2O)[C@](C)(O)C[C@@H](C)[C@H](NC2CCCC2)[C@H](C)[C@@H](O)[C@]1(C)O (stereo partly drawn),2 µg/mL,0.06 µg/mL,0.5 µg/mL,1 µg/mL,2 µg/mL,0.06 µg/mL,46 mg/kg,4 mg/kg,4 mg/kg
CC[C@H]1OC(=O)[C@H](C)[C@@H](OC2CC(C)(OC)C(O)C(C)O2)[C@H](C)[C@@H](OC2OC(C)CC(N(C)C)C2O)[C@](C)(O)C[C@@H](C)[C@H](NC(C)CCCN(CC)CC)[C@H](C)[C@@H](O)[C@]1(C)O (stereo partly drawn),8 µg/mL,0.5 µg/mL,2 µg/mL,2 µg/mL,8 µg/mL,0.5 µg/mL,41 mg/kg,31 mg/kg,18 mg/kg
CCCCCCCCN[C@@H]1[C@H](C)[C@@H](O)[C@](C)(O)[C@@H](CC)OC(=O)[C@H](C)[C@@H](OC2CC(C)(OC)C(O)C(C)O2)[C@H](C)[C@@H](OC2OC(C)CC(N(C)C)C2O)[C@](C)(O)C[C@H]1C (stereo partly drawn),1 µg/mL,0.015 µg/mL,0.25 µg/mL,0.5 µg/mL,1 µg/mL,0.015 µg/mL,> 50 mg/kg,23 mg/kg,46 mg/kg
CC[C@H]1OC(=O)[C@H](C)[C@@H](OC2CC(C)(OC)C(O)C(C)O2)[C@H](C)[C@@H](OC2OC(C)CC(N(C)C)C2O)[C@](C)(O)C[C@@H](C)[C@H](NCC(C)(C)CO)[C@H](C)[C@@H](O)[C@]1(C)O (stereo partly drawn),1 µg/mL,0.03 µg/mL,1 µg/mL,1 µg/mL,1 µg/mL,0.015 µg/mL,> 50 mg/kg,20 mg/kg,46 mg/kg
CC[C@H]1OC(=O)[C@H](C)[C@@H](OC2CC(C)(OC)C(O)C(C)O2)[C@H](C)[C@@H](OC2OC(C)CC(N(C)C)C2O)[C@](C)(O)C[C@@H](C)[C@H](NC(C)C)[C@H](C)[C@@H](O)[C@]1(C)O (stereo partly drawn),2 µg/mL,0.25 µg/mL,0.5 µg/mL,1 µg/mL,2 µg/mL,0.12 µg/mL,32 mg/kg,13 mg/kg,13 mg/kg
CCCCCCN[C@@H]1[C@H](C)[C@@H](O)[C@](C)(O)[C@@H](CC)OC(=O)[C@H](C)[C@@H](OC2CC(C)(OC)C(O)C(C)O2)[C@H](C)[C@@H](OC2OC(C)CC(N(C)C)C2O)[C@](C)(O)C[C@H]1C (stereo partly drawn),4 µg/mL,0.12 µg/mL,0.25 µg/mL,1 µg/mL,4 µg/mL,0.008 µg/mL,39 mg/kg,18 mg/kg,14 mg/kg
CC[C@H]1OC(=O)[C@H](C)[C@@H](OC2CC(C)(OC)C(O)C(C)O2)[C@H](C)[C@@H](OC2OC(C)CC(N(C)C)C2O)[C@](C)(O)C[C@@H](C)[C@H](N(C)C2CCCCC2)[C@H](C)[C@@H](O)[C@]1(C)O (stereo partly drawn),32 µg/mL,1 µg/mL,8 µg/mL,16 µg/mL,32 µg/mL,0.12 µg/mL,> 50 mg/kg,> 50 mg/kg,> 50 mg/kg

# Further compounds by falling MIC [3], results first:
MIC [1],MIC [3],MIC [5],MIC [6],MIC [7],MIC [9],SMILES,ED50 [2],ED50 [4],ED50 [8]
2 µg/mL,1 µg/mL,1 µg/mL,2 µg/mL,2 µg/mL,–,C=CCCCCCCCCCN[C@@H]1[C@H](C)[C@@H](O)[C@](C)(O)[C@@H](CC)OC(=O)[C@H](C)[C@@H](OC2CC(C)(OC)C(O)C(C)O2)[C@H](C)[C@@H](OC2OC(C)CC(N(C)C)C2O)[C@](C)(O)C[C@H]1C (stereo partly drawn),–,–,–
32 µg/mL,0.5 µg/mL,8 µg/mL,8 µg/mL,32 µg/mL,0.5 µg/mL,CC[C@H]1OC(=O)[C@H](C)[C@@H](OC2CC(C)(OC)C(O)C(C)O2)[C@H](C)[C@@H](OC2OC(C)CC(N(C)C)C2O)[C@](C)(O)C[C@@H](C)[C@H](N(C)C(C)C)[C@H](C)[C@@H](O)[C@]1(C)O (stereo partly drawn),–,–,–
2 µg/mL,0.25 µg/mL,2 µg/mL,4 µg/mL,2 µg/mL,–,CC[C@H]1OC(=O)[C@H](C)[C@@H](OC2CC(C)(OC)C(O)C(C)O2)[C@H](C)[C@@H](OC2OC(C)CC(N(C)C)C2O)[C@](C)(O)C[C@@H](C)[C@H](N(C)C)[C@H](C)[C@@H](O)[C@]1(C)O (stereo partly drawn),> 44 mg/kg,22 mg/kg,44 mg/kg
1 µg/mL,0.06 µg/mL,0.25 µg/mL,0.25 µg/mL,1 µg/mL,0.015 µg/mL,CCCCN[C@@H]1[C@H](C)[C@@H](O)[C@](C)(O)[C@@H](CC)OC(=O)[C@H](C)[C@@H](OC2CC(C)(OC)C(O)C(C)O2)[C@H](C)[C@@H](OC2OC(C)CC(N(C)C)C2O)[C@](C)(O)C[C@H]1C (stereo partly drawn),15 mg/kg,13 mg/kg,13 mg/kg
1 µg/mL,0.06 µg/mL,0.25 µg/mL,1 µg/mL,1 µg/mL,0.03 µg/mL,CC[C@H]1OC(=O)[C@H](C)[C@@H](OC2CC(C)(OC)C(O)C(C)O2)[C@H](C)[C@@H](OC2OC(C)CC(N(C)C)C2O)[C@](C)(O)C[C@@H](C)[C@H](NCCC(C)C)[C@H](C)[C@@H](O)[C@]1(C)O (stereo partly drawn),13 mg/kg,9 mg/kg,11 mg/kg
0.5 µg/mL,0.06 µg/mL,0.25 µg/mL,1 µg/mL,0.5 µg/mL,–,CC[C@H]1OC(=O)[C@H](C)[C@@H](OC2CC(C)(OC)C(O)C(C)O2)[C@H](C)[C@@H](OC2OC(C)CC(N(C)C)C2O)[C@](C)(O)C[C@@H](C)[C@H](NC)[C@H](C)[C@@H](O)[C@]1(C)O (stereo partly drawn),44 mg/kg,21 mg/kg,35 mg/kg
–,0.03 µg/mL,0.25 µg/mL,0.25 µg/mL,4 µg/mL,–,CC[C@H]1OC(=O)[C@H](C)[C@@H](OC2CC(C)(OC)C(O)C(C)O2)[C@H](C)[C@@H](OC2OC(C)CC(N(C)C)C2O)[C@](C)(O)C[C@@H](C)C(=O)[C@H](C)[C@@H](O)[C@H]1C (stereo partly drawn),–,–,–
1 µg/mL,0.015 µg/mL,0.25 µg/mL,0.25 µg/mL,1 µg/mL,0.015 µg/mL,CCCCCCCN[C@@H]1[C@H](C)[C@@H](O)[C@](C)(O)[C@@H](CC)OC(=O)[C@H](C)[C@@H](OC2CC(C)(OC)C(O)C(C)O2)[C@H](C)[C@@H](OC2OC(C)CC(N(C)C)C2O)[C@](C)(O)C[C@H]1C (stereo partly drawn),> 50 mg/kg,31 mg/kg,33 mg/kg
1 µg/mL,0.015 µg/mL,0.25 µg/mL,0.5 µg/mL,1 µg/mL,–,CC[C@H]1OC(=O)[C@H](C)[C@@H](OC2CC(C)(OC)C(O)C(C)O2)[C@H](C)[C@@H](OC2OC(C)CC(N(C)C)C2O)[C@](C)(O)C[C@@H](C)[C@H](NCCC(C)CCCC(C)(C)OC)[C@H](C)[C@@H](O)[C@]1(C)O (stereo partly drawn),> 46 mg/kg,25 mg/kg,24 mg/kg
